# Screening data deposited in PubChem by several laboratories.
# Env fusion inh: inhibitors of HIV-1 Env-driven cell-cell fusion, primary screen, HeLa-JRFL effector, CEM21 target cells, luciferase | inhibition, % at 12.3 µM | 1.1% of 360,000 active;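 active means mean replicate inhibition score of at least 50 and every replicate individually at or above 50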;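 further: 0% = plate neutral controls and 100% = maraviroc near 300 nM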
# Arr AP2 block: inhibitors of beta-arrestin/AP2 binding, primary screen, biochemical, GPCR trafficking, flow cytometry; beta-arrestin 1 C-terminal peptide binding to AP2 beta2-adaptin appendage (human); FITC-arrestin peptide / GST-AP2 beads; AP2 beta2 appendage carries R879A mutation; inhibition, % at 10 µM; 0.31% of 340,000 active;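 active means inhibition above a set limit, near 3 SD of compounds lacking own fluorescence, cut at about 54% in these data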;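 further: plate controls were DMSO wells for no effect and 5 µM unlabelled arrestin peptide for full effect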
#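 System: GST-AP2 R879A bound to glutathione beads, E. coli-expressed. Also added: 50 nM FITC-arrestin peptide. Schedule: compound with beads 12 min RT, then probe 1 h RT. Signal: bead flow cytometry, FITC channel. Read-out basis: percent response.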
# Rtt109 HAT inh: inhibitors of C. albicans Rtt109/Vps75 HAT, primary screen, biochemical, ThioGlo CoA-SH fluorescence, plate reader; 0.16% of 330,000 active; purified Rtt109/Vps75, 4 h; inhibition, % at 34.9 µM;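 active means inhibition of at least 50% in every replicate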
# Target sequence (Q5AAJ8 whole entry, looked up): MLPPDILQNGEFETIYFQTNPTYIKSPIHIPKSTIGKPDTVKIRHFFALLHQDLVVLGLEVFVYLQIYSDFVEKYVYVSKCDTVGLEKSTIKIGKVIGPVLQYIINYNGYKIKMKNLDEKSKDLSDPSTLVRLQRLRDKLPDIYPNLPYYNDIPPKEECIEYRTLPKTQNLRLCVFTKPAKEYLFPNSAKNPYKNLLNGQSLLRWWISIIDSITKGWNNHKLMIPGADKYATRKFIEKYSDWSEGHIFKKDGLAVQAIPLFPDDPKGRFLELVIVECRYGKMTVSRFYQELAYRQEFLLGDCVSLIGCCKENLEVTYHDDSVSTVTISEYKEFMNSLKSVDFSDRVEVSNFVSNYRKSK
# N-glyco inh: increase of ERlucT glycosylation luciferase signal, primary screen, N-linked glycosylation inhibitor project, D54 ERlucT cells, luminescence, set 2 | reporter increase, % at 12.5 µM | D54 ERlucT glycosylation luciferase reporter, 24 h; percent of 100 nM tunicamycin response | 0.23% of 360,000 active;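 active means mean luciferase reporter signal, scaled so untreated is 0 and the glycosylation-blocking control 100, at or above a set limit in every replicate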;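 further: luciferase carries N-glycosylation sites so blocking glycosylation raises the light; 0% = median of neutral control wells and 100% = median of 100 nM tunicamycin wells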
# PfHsp90 yeast 2: growth inhibition of PfHsp90-expressing yeast, primary screen, antimalarial PfHsp90 inhibitor project, S. cerevisiae, BacTiter-Glo luminescence, single point, set 2; BacTiter-Glo ATP, 48 h; yeast lacking PDR1 and PDR3 efflux regulators; inhibition, % at 9.4 µM; 0.32% of 310,000 active; AID 504621, 2011;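 active means every replicate shows inhibition above about 80%, whatever the replicate mean, limit read from the data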;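 further: 0% = DMSO neutral controls and 100% = 20 µM radicicol positive controls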
# PAX8 inh HTS: inhibitors of PAX8-driven TPO luciferase reporter, primary screen, RMG-I cells, single concentration. SteadyGlo, 24 h. inhibition, % at 12.6 µM. 1.2% of 360,000 active;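 active means mean replicate inhibition at least 60% with every replicate also reaching 60%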;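 further: luciferase light reporting Pax8 driven TPO promoter activity; plate controls were median of neutral control wells for no effect and mitoxantrone controls for full effect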
# Starred values were filed as active, the others as inactive; / = not tested or not shown; [ ] = remark or other dose. In the library only some 2.3% were active in any assay of this set; here they are far more common.
SMILES,Env fusion inh,Arr AP2 block,Rtt109 HAT inh,N-glyco inh,PfHsp90 yeast 2,PAX8 inh HTS
COc1cc(C2c3cc4c(cc3CC3COC(=O)C32)OCO4)cc(OC)c1OC (stereo not given),/,24,9,14,11,/
CSCCC(c1nnnn1C1CCCC1)N1CCC(n2c(=O)[nH]c3ccccc32)CC1 (stereo not given),-27,/,/,1,/,6
O=C(O)[C@H]1[C@H](CO)[C@H]2Cn3c(ccc(-c4ccccc4)c3=O)[C@@H]1N2C(=O)C1CCCCC1,/,/,/,/,/,-2
Cc1cc(S(=O)(=O)NC(C)C)ccc1OCC(=O)N1CCN(Cc2ccc3c(c2)OCO3)CC1,/,6,11,-4,-3,/
COc1ccc(C#Cc2ccc([C@H]3[C@H]4CN(C(=O)Cc5ccccc5)CCCCN4[C@H]3CO)cc2)cc1,/,/,/,/,/,1
O=c1[nH]c2ccccc2n1C1CCN(C(CCc2ccccc2)c2nnnn2C2CCCCC2)CC1 (stereo not given),-28,/,/,-16,/,0
O=C(Cc1ccccc1)N1CCCCN2[C@H](CO)[C@@H](c3ccc(C#Cc4ccccc4)cc3)[C@H]2C1,/,/,/,/,/,-3
O=C(NC(=C(Cl)Cl)P(=O)(c1ccccc1)c1ccccc1)c1ccccc1,/,25,-4,0,9,108*
O=C(Cc1ccccn1)N1CCCCN2[C@H](CO)[C@H](c3ccc(C#Cc4ccccc4)cc3)[C@H]2C1,/,/,/,/,/,4
CCN(CCCl)c1cc(CN(C)C)cc(NC(=O)c2ccc(C(=O)Nc3cc(CN(C)C)cc(N(CC)CCCl)c3)cc2)c1,89*,-4,-6,-20,22,108*
COC(=O)C1=C(c2ccc(OC(F)(F)F)cc2)C[C@@H]2CC[C@H]1N2C(=O)N1CCCCC1,75*,-8,3,0,21,14
COC(=O)C1=C(c2cc3ccccc3o2)C[C@@H]2CC[C@H]1N2C(=O)N1CCOCC1,-21,1,-10,36*,-21,15
COc1ccc(-n2nnnc2C(c2cc3ccccc3o2)N2CCC(n3c(=O)[nH]c4ccccc43)CC2)cc1 (stereo not given),7,/,/,-14,/,52
CC(C)NC(=O)N1[C@@H]2c3ccc(-c4cccc(C(=O)N(C)C)c4)c(=O)n3C[C@H]1[C@H](CO)[C@H]2C(=O)O,-6[16.7 µM],/,/,/,/,/
COC1C(O)C(C)OC(OC2C(Oc3cccc4c(O)c5c(=O)oc6ccc(C)c7c(=O)oc(c34)c5c67)OC(C)C(O)C2O)C1O (stereo not given),21,-23,7,43*,-28,/
COc1ccccc1CN1[C@H](CO)[C@@H](c2ccccc2)C12CN(C(=O)Cc1ccccc1)C2,/,/,/,/,/,21
Cc1nnc(SCc2nc3ccccc3c(=O)n2-c2ccccc2Cl)n1N,119*,13,-1,5,-23,/
COc1ccc(C#Cc2ccc([C@@H]3[C@H](CO)N4CCCCN(C(=O)Cc5cccnc5)C[C@@H]34)cc2)cc1,/,/,/,/,/,-4
Cc1cccc(S(=O)(=O)N2[C@@H]3c4ccc(-c5ccccc5)c(=O)n4C[C@H]2[C@H](CO)[C@H]3C(=O)O)c1,/,/,/,/,/,-4
O=c1[nH]c2ccccc2n1C1CCN(C(c2nnnn2Cc2ccccc2)C2CC2)CC1 (stereo not given),33,/,/,-3,/,86*
COc1ccc(-c2ccc([C@H]3[C@@H](CO)N4CCCCN(C(=O)Cc5ccccc5)C[C@@H]34)cc2)cc1,/,/,/,/,/,-13
CCN1CCN(CC(c2ccccc2)c2ccccc2)CC1,-10,3,-1,1,-12,20
CC1CCN(C(CC(=O)c2ccccc2)C(=O)c2ccccc2)CC1 (stereo not given),-12,2,0,3,113*,-108
